# The source made the active and inactive calls. The calls are words filed in the database; no cut-off is given here.
# Legend:
# A-431 = experiment: Antiproliferative activity against human A-431 cells assessed as reduction in cell proliferation measured after 72 hrs by celltiter-glo assay; type: functional, cell-based; conditions: A-431, 72 h
# Procedure, shortened: (§1)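 Cells in RPMI 1640 with 10% heat-inactivated FBS at 37°C and 5% CO₂ were seeded at 2 to 3 × 10³ per well. […] Growth was read as cellular ATP by CellTiter-Glo.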
# HCC827 [1] = experiment: Antiproliferative activity against human HCC827 cells assessed as reduction in cell proliferation measured after 72 hrs by celltiter-glo assay; type: functional, cell-based; conditions: HCC827, 72 h; procedure, shortened: as §1
# HCC827 [2] = experiment: Synergistic antiproliferative activity against human HCC827 cells assessed as combination index at ED50 measured after 72 hrs in presence of erlotinib by celltiter-glo assay; type: functional
# Procedure, shortened: (§2)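 Cells grown in RPMI 1640 with 10% heat-inactivated FBS at 37°C, 5% CO₂. Seeded at 2 to 3 × 10³ per well; drugs added 24 h later. […] Viability read as cellular ATP by CellTiter-Glo. CI calculated by Chou–Talalay from median-effect plots at ED50, ED75 and ED90.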
# Calu-6 [3] = experiment: Synergistic antiproliferative activity against human Calu-6 cells assessed as combination index at ED50 measured after 72 hrs in presence of erlotinib by celltiter-glo assay; type: functional; procedure, shortened: as §2
# Calu-6 [4] = experiment: Synergistic antiproliferative activity against human Calu-6 cells assessed as combination index at ED75 measured after 72 hrs in presence of erlotinib by celltiter-glo assay; type: functional; procedure, shortened: as §2
# NCI-H292 = experiment: Synergistic antiproliferative activity against human NCI-H292 cells assessed as combination index at ED90 measured after 72 hrs in presence of erlotinib by celltiter-glo assay; type: functional
# Calu-6 [5] = experiment: Synergistic antiproliferative activity against human Calu-6 cells assessed as combination index at ED90 measured after 72 hrs in presence of erlotinib by celltiter-glo assay; type: functional; procedure, shortened: as §2
# [6] = target: RAC-alpha serine/threonine-protein kinase (Homo sapiens) (UniProt P31749); experiment: Inhibition of AKT in human HCC827 cells assessed as reduction in PRAS40 phosphorylation at T246 residue at 5 umol/L measured after 5 hrs in presence of erlotinib by Western blot analysis; type: cell-based; conditions: dose 5.0 µmol/L
# [7] = target: RAC-alpha serine/threonine-protein kinase (Homo sapiens) (UniProt P31749); experiment: Inhibition of AKT in human HCC827 cells assessed as reduction in GSK3alpha/beta phosphorylation at S21/S9 residues at 5 umol/L measured after 5 hrs in presence of erlotinib by Western blot analysis; type: cell-based; conditions: dose 5.0 µmol/L
# [8] = In vivo inhibition of ERK phosphorylation at T202/Y204 residues in human NCI-H292 cells xenografted mouse at 120 mg/kg, po administered as single dose 2 hrs post-erlotinib treatment measured after 12 hrs by Western blot analysis relative to control; type: functional
# MDA-MB-468 [9] = experiment: Synergistic antiproliferative activity against human MDA-MB-468 cells assessed as combination index at ED50 treated 24 hrs prior to lapatinib and measured after 72 hrs by celltiter-glo assay; type: functional; conditions: time 96 hrs
# NCI-N87 [10] = experiment: Synergistic antiproliferative activity against human NCI-N87 cells assessed as combination index at ED50 treated 24 hrs prior to lapatinib and measured after 72 hrs by celltiter-glo assay; type: functional; conditions: time 96 hrs
# MDA-MB-468 [11] = experiment: Synergistic antiproliferative activity against human MDA-MB-468 cells assessed as combination index at ED50 measured after 96 hrs in presence of lapatinib by celltiter-glo assay; type: functional
# SK-BR-3 = experiment: Synergistic antiproliferative activity against human SK-BR-3 cells assessed as combination index at ED50 measured after 96 hrs in presence of lapatinib by celltiter-glo assay; type: functional
# SK-OV-3 = experiment: Synergistic antiproliferative activity against human SK-OV-3 cells assessed as combination index at ED50 measured after 96 hrs in presence of lapatinib by celltiter-glo assay; type: functional
# NCI-N87 [12] = experiment: Synergistic antiproliferative activity against human NCI-N87 cells assessed as combination index at ED50 measured after 96 hrs in presence of lapatinib by celltiter-glo assay; type: functional
# HCC1954 = experiment: Synergistic antiproliferative activity against human HCC1954 cells assessed as combination index at ED75 treated 24 hrs prior to lapatinib and measured after 72 hrs by celltiter-glo assay; type: functional; conditions: time 96 hrs
# NCI-N87 [13] = experiment: Synergistic antiproliferative activity against lapatinib pretreated human NCI-N87 cells assessed as combination index at ED75 measured after 72 hrs by celltiter-glo assay; type: functional
# MDA-MB-468 [14] = experiment: Synergistic antiproliferative activity against human MDA-MB-468 cells assessed as combination index at ED75 measured after 96 hrs in presence of lapatinib by celltiter-glo assay; type: functional
# [15] = Toxicity in human HCC70 cells xenografted CB17/icr SCID mouse assessed as mortality at 120 mg/kg, po administered 3 times per week for 3 weeks starting 2 hrs post-lapatinib treatment and measured during compound dosing; type: organism-based; conditions: in vivo, 504 h
# Procedure, shortened: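 HCC70 cells in 50% Matrigel/PBS injected s.c. into flank of female C.B-17/ICR-scid mice; dosing began after 3 wk, groups randomized at mean tumour 0.2 cm³ (n = 5). Lapatinib 100 mg/kg p.o. in distilled water, 5 d/wk for 3 wk; MK-2206 in 30% Captisol p.o. 3×/wk for 3 wk, given 2 h after lapatinib. Body weight and physical signs monitored throughout.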
# ZR-75-1 = experiment: Synergistic antiproliferative activity against human ZR-75-1 cells assessed as combination index at ED75 measured after 72 hrs in presence of docetaxel by celltiter-glo assay; type: functional
# MDA-MB-453 = experiment: Synergistic antiproliferative activity against human MDA-MB-453 cells assessed as combination index at ED90 measured after 72 hrs in presence of docetaxel by celltiter-glo assay; type: functional; procedure, shortened: as §2
# MCF7 = experiment: Synergistic antiproliferative activity against human MCF7 cells assessed as combination index at ED90 measured after 72 hrs in presence of docetaxel by celltiter-glo assay; type: functional; procedure, shortened: as §2
# A2780 [16] = experiment: Synergistic antiproliferative activity against human A2780 cells assessed as combination index at ED75 measured after 72 hrs in presence of doxorubicin by celltiter-glo assay; type: functional
# Procedure, shortened: (§3)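 Cells were seeded at 2–3 × 10³ per well in RPMI 1640 with 10% FBS. At 24 h, MK-2206 and the partner drug were added simultaneously at constant concentration ratios spanning each agent's IC₅₀, for 72 h. Growth was read as cellular ATP by CellTiter-Glo. CI was taken from median-effect plots of each agent alone and in combination (Chou–Talalay), at ED₅₀, ED₇₅ and ED₉₀.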
# A2780 [17] = experiment: Synergistic antiproliferative activity against human A2780 cells assessed as combination index at ED90 measured after 72 hrs in presence of gemcitabine by celltiter-glo assay; type: functional; procedure, shortened: as §3
# NCI-H460 = experiment: Synergistic antiproliferative activity against human NCI-H460 cells assessed as combination index at ED25 to ED90 measured after 72 hrs in presence of carboplatin by celltiter-glo assay; type: functional
# UMC-11 = experiment: Induction of apoptosis in human UMC-11 cells assessed as fold induction of capsase-3/7 activity measured after 24 to 48 hrs in presence of carboplatin by caspase-glo 3/7 assay; type: functional; conditions: time 24-48 hrs
# NCI-H1703 = experiment: Induction of apoptosis in human NCI-H1703 cells assessed as fold induction of capsase-3/7 activity measured after 24 to 48 hrs in presence of gemcitabine by caspase-glo 3/7 assay; type: functional; conditions: time 24-48 hrs
# Sequence of RAC-alpha serine/threonine-protein kinase (Homo sapiens) (P31749 whole entry): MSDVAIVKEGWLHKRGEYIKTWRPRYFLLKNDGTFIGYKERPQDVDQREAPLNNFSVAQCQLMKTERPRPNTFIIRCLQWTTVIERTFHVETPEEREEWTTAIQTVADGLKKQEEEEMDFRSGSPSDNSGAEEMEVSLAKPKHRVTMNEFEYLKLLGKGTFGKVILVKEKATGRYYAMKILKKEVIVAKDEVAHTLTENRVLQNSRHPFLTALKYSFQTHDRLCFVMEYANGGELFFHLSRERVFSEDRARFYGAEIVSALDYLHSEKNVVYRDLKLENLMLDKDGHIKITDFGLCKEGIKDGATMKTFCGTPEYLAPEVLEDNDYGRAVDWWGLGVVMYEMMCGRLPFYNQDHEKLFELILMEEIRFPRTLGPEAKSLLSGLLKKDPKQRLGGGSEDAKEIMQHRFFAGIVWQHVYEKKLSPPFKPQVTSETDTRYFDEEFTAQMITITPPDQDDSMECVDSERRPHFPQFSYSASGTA
structure (smiles),measurement,setting,value
Cl.NC1(c2ccc(-c3nc4ccn5c(=O)[nH]nc5c4cc3-c3ccccc3)cc2)CCC1,IC50,A-431,5.5 µM
same,IC50,HCC827 [1],4.3 µM
same,CI50,HCC827 [2],0.39
same,CI50,Calu-6 [3],0.49
same,CI75,Calu-6 [4],0.25
same,CI90,NCI-H292,0.28
same,CI90,Calu-6 [5],0.13
same,inhibition,[6],Active
same,inhibition,[7],Active
same,inhibition in vivo at 120 mg/kg,[8],53.5%
same,CI50,MDA-MB-468 [9],0.18
same,CI50,NCI-N87 [10],0.18
same,CI50,MDA-MB-468 [11],0.18
same,CI50,SK-BR-3,0.18
same,CI50,SK-OV-3,0.18
same,CI50,NCI-N87 [12],0.18
same,CI75,HCC1954,0.18
same,CI75,NCI-N87 [13],0.18
same,CI75,MDA-MB-468 [14],0.18
same,Activity,[15],Non-Toxic
same,CI75,ZR-75-1,0.2
same,CI90,MDA-MB-453,0.3
same,CI90,MCF7,0.3
same,CI75,A2780 [16],0.43
same,CI90,A2780 [17],0.39
same,CI,NCI-H460,0.3
same,fold change (FC),UMC-11,1.1
same,fold change (FC),NCI-H1703,1.5

# Reference: ChEMBL document CHEMBL5705892, “MK-2206, an allosteric Akt inhibitor, enhances antitumor efficacy by standard chemotherapeutic agents or molecular targeted drugs in vitro and in vivo” (Mol Cancer Ther, 2010)
